Shown are actives, neighbours in structure and some others; about 3.7% of the full set was active somewhere.
Exocytosis inh: LAMP-1 surface exposure blockers, TALL-104 cells – cell-based, flow cytometry, MLPCN library, primary screen; TALL-104 LAMP-1 surface exposure; cells stimulated with thapsigargin and PMA; inhibition, % at 10 µM; 360,000 compounds, 0.66% hits;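 active = inhibition above about 55%, limit read from the data; inconclusive = no clear call, values can overlap the other calls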
EBI2 antag: EBI2 receptor antagonists, beta-arrestin recruitment, primary screen, cell-based, luminescence, 7a,25-OHC stimulation, uHTS; 7a,25-OHC stimulated; 360,000 compounds, 0.81% hits; G-protein coupled receptor 183 (Homo sapiens), P32249; inhibition, % at 5 µM; in the data active = inhibition above about 38%;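 also: enzyme fragment complementation signal reports receptor beta-arrestin coupling in cells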
Target sequence (P32249 whole entry, looked up, the tested form may be a part): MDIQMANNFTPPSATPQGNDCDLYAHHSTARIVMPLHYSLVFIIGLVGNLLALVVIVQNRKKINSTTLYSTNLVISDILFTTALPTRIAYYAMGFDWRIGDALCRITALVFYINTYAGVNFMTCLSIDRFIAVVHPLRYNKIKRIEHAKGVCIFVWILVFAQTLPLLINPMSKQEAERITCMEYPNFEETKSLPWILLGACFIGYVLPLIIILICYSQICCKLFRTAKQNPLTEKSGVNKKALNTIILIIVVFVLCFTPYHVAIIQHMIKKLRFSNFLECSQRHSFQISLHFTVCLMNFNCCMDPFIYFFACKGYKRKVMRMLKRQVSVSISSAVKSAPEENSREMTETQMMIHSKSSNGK
MC4R barr agon: MC4R agonists recruiting beta-arrestin, primary screen, cell-based, luminescence, agonist arm of biased-ligand search; Melanocortin receptor 4 (Homo sapiens), P32245; U2OS MC4R beta-arrestin complementation; percent of melanotan II response, DMSO zero; activation, % at 8.9 µM; 360,000 compounds, 0.98% hits;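 active = activation above a per-plate cutoff, the mean activation of sample wells on that plate plus 3 SD, cut at about 8% in these data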
Target sequence (P32245 whole entry, looked up): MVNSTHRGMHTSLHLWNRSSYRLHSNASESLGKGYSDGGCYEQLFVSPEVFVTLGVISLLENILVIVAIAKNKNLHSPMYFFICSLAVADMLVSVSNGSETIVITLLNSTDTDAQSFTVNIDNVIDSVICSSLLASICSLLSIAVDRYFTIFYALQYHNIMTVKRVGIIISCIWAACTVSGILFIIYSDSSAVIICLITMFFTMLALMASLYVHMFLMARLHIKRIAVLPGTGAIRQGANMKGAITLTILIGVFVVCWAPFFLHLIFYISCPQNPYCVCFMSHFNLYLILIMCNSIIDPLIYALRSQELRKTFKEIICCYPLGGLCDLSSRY
MC4R antag cAMP: MC4R antagonists of cAMP signaling, primary screen, cell-based, TR-FRET, antagonist arm of biased-ligand search | Melanocortin receptor 4 (Homo sapiens), P32245 | MC4R-expressing cells, MTII-stimulated cAMP, LANCE TR-FRET | inhibition, % at 6.5 µM | 360,000 compounds, 0.48% hits;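 active = inhibition above its plate's cutoff, the mean of tested wells on that plate plus 3 SD, cut at about 29% in these data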
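Material: U2OS-MC4R stable cell line | Reagent: Melanotan II challenge after compound preincubation | Doses: One concentration, 6.5 µM nominal | Incubation: 30-min compound preincubation, 1-h Melanotan II challenge, 1-h detection, room temperature | Signal: TR-FRET cAMP assay | Replicates: One well per compound, no replicates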
Myeloid diff MLP: induction of myeloid progenitor differentiation, primary screen, cell-based, flow cytometry, MLPCN library. calls only at 10 µM. 360,000 compounds, 1% hits. ER-HoxA9 myeloid progenitors, lysozyme-GFP differentiation;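 active = normalized GFP-positive differentiation at or above the plate's own cutoff, the solvent-only control mean plus 3 SD; inconclusive = no clear call, values can overlap the other calls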;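 also: cells exposed to compound for four days before flow analysis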
cAMP nonselect: nonselective cAMP signaling inhibitors, parental cells, counter-screen for MC4R biased antagonist project, cell-based, TR-FRET, U2OS, forskolin, triplicate; LANCE TR-FRET; 1,600 compounds, 26% hits; shares compounds with MC4R antag cAMP; inhibition, % at 6.5 µM;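 active = mean inhibition over triplicates above the low-control well mean plus 3 SD, set per campaign, cut at about 13% in these data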;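 also: signal is single emission at 671 nm which falls as cellular cAMP rises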
MC4R antag conf: MC4R cAMP antagonists, retest, confirmation, cell-based, TR-FRET; shares compounds with MC4R antag cAMP; MC4R-expressing cells, MTII-stimulated cAMP; inhibition, % at 6.5 µM; 1,600 compounds, 27% hits; in the data active = inhibition above about 29%
Large screens that a line does not name were inactive (follow-up assays come after a bar, where shown).

CC(=O)NC(=S)Nc1ccc(S(=O)(=O)N2CCOCC2)cc1	none
CC(C)(C)n1nc2c(c1NC(=O)COc1ccc(F)cc1)CS(=O)(=O)C2	none
CC(SCC(=O)NC(C)C1CC2CCC1C2)C(=O)O (centres undefined)	none
O=C(Nc1ccccc1)OC1CCC2CC1CCC2OC(=O)Nc1ccccc1 (centres undefined)	MC4R antag cAMP 32.2 | cAMP nonselect inactive | MC4R antag conf 32.5
O=[N+]([O-])c1ccc(NN=Cc2cccc(O)c2)nc1	none
Cc1ccc(OC(=O)c2sc(Cl)nc2C)cc1C	MC4R antag cAMP 36.0 | cAMP nonselect 15.6 | MC4R antag conf 37.2
O=C(NCCS(=O)(=O)N1CCN(c2ccccc2)CC1)C1CCCCC1	none
O=S(=O)(NCc1ccco1)c1cnc(Cl)c(Br)c1	MC4R antag cAMP 42 | cAMP nonselect 30 | MC4R antag conf 67
Cc1cc2nc(CSc3ccc(Cl)cc3)cc(=O)n2[nH]1	MC4R antag cAMP 29.3 | cAMP nonselect inactive | MC4R antag conf inactive
Cc1ccccc1OCc1nnc(SC(C)C(=O)O)n1-c1ccccc1 (centres undefined)	MC4R antag cAMP 42.3 | cAMP nonselect inactive | MC4R antag conf inactive
COCCNC(=O)CCc1c(C)nc2nc(-c3cc(OC)cc(OC)c3)nn2c1C	MC4R antag cAMP 29.2 | cAMP nonselect inactive | MC4R antag conf inactive
O=C(NCCCN1CCOCC1)C(=O)N/N=C/c1ccc2c(c1)OCO2	none
Brc1cc(-c2ccccc2)nc(-c2ccccc2)n1	MC4R antag cAMP 36, Myeloid diff MLP inconclusive | cAMP nonselect 18 | MC4R antag conf 36
NS(=O)(=O)c1ccc(NC(=O)COC(=O)CSc2n[nH]c(-c3ccccc3)n2)cc1	MC4R antag cAMP 39 | cAMP nonselect inactive | MC4R antag conf inactive
CCOc1ccc(N(CC(=O)N/N=C/c2cccnc2)S(C)(=O)=O)cc1	MC4R antag cAMP 30.6 | cAMP nonselect inactive | MC4R antag conf inactive
O=C(NC1CCCCC1)N(c1ccccc1)c1nnc(-c2cccc([N+](=O)[O-])c2)s1	none
OCCC1CN(Cc2ccccn2)CCN1C1CCCC1 (centres undefined)	MC4R antag cAMP 37 | cAMP nonselect 21 | MC4R antag conf inactive
COC(=O)CCSc1cc(NCCOC(C)=O)c([N+](=O)[O-])c2nonc12	none
N#CCC(=O)Nc1ccc(C(=O)OCC(=O)Nc2ccccc2Sc2ccccc2)cc1	MC4R antag cAMP 31 | cAMP nonselect inactive | MC4R antag conf inactive
O=C(CCc1ccccc1)Nc1cccc([N+](=O)[O-])c1	none
CN(C)c1cc[n+](CC[n+]2ccc(N(C)C)cc2)cc1	none
C[C@@H]1CN([C@H](C)CO)C(=O)CCCn2cc(nn2)CO[C@H]1CN(C)C(=O)C1CCCCC1	none (no result: MC4R barr agon, MC4R antag cAMP)
O=C(O)c1ccc(N=C2SCC(=O)N2Cc2ccccc2)cc1	none
Cc1ccc(N2CC(C(=O)Nc3ccc(S(=O)(=O)N4CCOCC4)cc3)CC2=O)cc1 (centres undefined)	none
CCOC(=O)C1CCCN(C(=O)/C=C/c2cc(OC)c(OC)c(OC)c2)C1 (centres undefined)	none
Cc1cc(C)cc(NC(=O)CCN2CCOCC2)c1	none
O=C1C=CC(=O)N1c1ccc(O)cc1	none
COCCNC(=O)c1ccccc1NC(=O)Nc1ccccc1	MC4R antag cAMP 30.8 | cAMP nonselect inactive | MC4R antag conf inactive
CCOC(=O)CSc1nnc(NCC(=O)OC(C)C)c(=O)[nH]1	MC4R antag cAMP 35 | cAMP nonselect 18 | MC4R antag conf inactive
COc1ccc(CC(=O)Nc2cc3oc4ccccc4c3cc2OC)cc1	MC4R antag cAMP 29 | cAMP nonselect inactive | MC4R antag conf inactive
COc1cc(/C=N/NC(=O)c2cccnc2)ccc1OS(=O)(=O)c1ccc(C)cc1	MC4R antag cAMP 28.8 | cAMP nonselect inactive | MC4R antag conf inactive
C#CCn1cc(Cl)cc(C(=O)Nc2ccccc2)c1=O	none
Cc1ccc(S(=O)(=O)NCC(=O)OCc2nnc(-c3ccccc3)o2)cc1C	MC4R antag cAMP 29 | cAMP nonselect 20 | MC4R antag conf 41
Cc1ccc(NC(=O)c2cc(N3C(=O)C=CC3=O)ccc2N2CCOCC2)cc1	MC4R antag cAMP 69 | cAMP nonselect inactive | MC4R antag conf 50
COc1ccc(C(=O)/C=C/C(=O)N(CC(=O)NC2CCCCC2)Cc2ccc(F)cc2)c(O)c1	MC4R antag cAMP 28.6 | cAMP nonselect inactive | MC4R antag conf inactive
CC(C)N1C(=O)S/C(=C/c2ccccc2OCc2ccc(C(=O)O)cc2)C1=O	MC4R antag cAMP 31.1 | cAMP nonselect inactive | MC4R antag conf inactive
CN(Cc1ccccc1)c1nc(N)nc(Cl)c1C=O	MC4R antag cAMP 34 | cAMP nonselect 17 | MC4R antag conf inactive
COCc1cc(C)nc2sc(C(=O)NCCO)c(-n3cccc3)c12	none
Cc1cc(NC(=O)/C(C#N)=C/c2ccc(-c3ccc(SC(F)F)cc3)o2)n(-c2ccccc2)n1	MC4R antag cAMP 36 | cAMP nonselect inactive | MC4R antag conf inactive
CC(=O)Nc1ccc(/C=N/NC(=S)NC(C)C)cc1	none
Cc1cc(C)c(NC(=O)C2C(=O)Nc3ccccc3C(=O)N2C(C)(C)C)c(C)c1 (centres undefined)	none (no result: MC4R barr agon, MC4R antag cAMP)
Cc1nnc(NC(=O)c2cc(-c3ccncc3)nc3c(C)cccc23)s1	none
CCCCCCNc1nc(-c2ccc(OC)cc2)c(CCC(=O)O)s1	MC4R antag cAMP 30 | cAMP nonselect inactive | MC4R antag conf inactive
CSCCC(NC(=O)c1cccc(C)c1)C(=O)OCN1C(=O)c2ccccc2C1=O (centres undefined)	MC4R antag cAMP 29.6 | cAMP nonselect inactive | MC4R antag conf 40.8
Cc1cc(NC(=O)COc2c(C)cccc2C)no1	none
CC1CCN(c2nc(Cl)nc(Nc3ccc([N+](=O)[O-])cc3)n2)CC1	MC4R antag cAMP 32 | cAMP nonselect inactive | MC4R antag conf 36
